Experimental data published in ChEMBL document CHEMBL3414496, “Synthesis and biological evaluation of novel 2-heteroarylimino-1,3-thiazolidin-4-ones as potential anti-tumor agents” (Eur J Med Chem, 2015).
pIC50: −log10 of the molar value. Activity calls are given as the source filed them. The rule behind the calls is not given here.

What was measured:
HT-29 [1] = assay: Induction of cell cycle arrest in human HT-29 cells assessed as accumulation at S phase by propidium iodide staining based flow cytometry (reference value: 23.9 +/- 0.3%); type: functional
HT-29 [2] = assay: Induction of cell cycle arrest in human HT-29 cells assessed as accumulation at G2/M phase by propidium iodide staining based flow cytometry (reference value: 30 +/- 2%); type: functional
HT-29 [3] = assay: Induction of chromatin condensation in human HT-29 cells incubated for 2 days by DAPI staining based UV fluorescent microscopy; type: functional, cell-based
Summary of the method: (§1)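 HT29 cells in 35 mm dishes treated over two days, fixed in 70% ethanol for 5 min and rinsed with PBS. Stained with 1 µM DAPI in PBS for 15 min and imaged by UV fluorescence microscopy for nuclear morphology.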

HT-29 [4] = assay: Induction of nuclear fragmentation in human HT-29 cells incubated for 2 days by DAPI staining based UV fluorescent microscopy; type: functional, cell-based; summary of the method: as §1
HT-29 [5] = assay: Induction of mitochondrial membrane potential loss in human HT-29 cells incubated for 2 days by JC1 staining based UV fluorescent microscopy; type: functional, cell-based
Summary of the method: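 HT29 cells in dishes exposed to test agents, then 1 µM JC-1 added to the medium for 15 min at 37°C. Cells washed with warm PBS and imaged by fluorescence microscopy for J-aggregates (red channel). 50 µM CCCP for 15 min served as depolarization control.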

HT-29 [6] = assay: Induction of ROS generation in human HT-29 cells at cytotoxic IC50 level after 4 hrs by DCF-DA staining based fluorescence assay; type: functional, cell-based
Summary of the method: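 HT29 cells treated two days after seeding, then loaded with 50 µM DCF-DA for 15 min at 37°C. Cells trypsinized, washed and resuspended in PBS, and 30 000 cells/sample read by flow cytometry (FL-1). Expressed as % of DMSO-treated cells; […] for 1 h served as positive control. Triplicates from three independent experiments.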

HT-29 [7] = assay: Induction of autophagy in human HT-29 cells assessed as increase in acidic vesicles by acridine orange staining based flow cytometry; type: functional, cell-based
Summary of the method: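 HT29 cells treated for two days with daily medium changes, stained with 1 µg/ml acridine orange for 15 min, then trypsinized and suspended in PBS. FL-3 fluorescence read by flow cytometry on 30 000 cells/sample and expressed in arbitrary units relative to DMSO-treated cells. Triplicates from three independent experiments.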

HT-29 [8] = assay: Induction of autophagy in human HT-29 cells assessed as increase in beclin-1 protein expression by Western blotting method; type: functional, cell-based
Summary of the method: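 HT29 cells in flasks treated over two days. Total protein homogenates immunoblotted with anti-beclin-1 (1:500), with GAPDH as loading control.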

HT-29 [9] = assay: Induction of redox status changes in human HT-29 cells assessed as RNS content by DAF-2DA staining based fluorescence assay (reference value: 100%); type: functional
Summary of the method: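 HT29 cells treated two days after seeding, then loaded with 1 µM DAF-2DA for 30 min at 37°C. Cells trypsinized and resuspended in PBS, and 30 000 cells/sample measured by flow cytometry (FL-1). Expressed as % of DMSO-treated cells. Triplicates from three independent experiments.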

HT-29 [10] = assay: Induction of redox status changes in human HT-29 cells assessed as RNS content by DHR123 staining based fluorescence assay (reference value: 100%); type: functional
Summary of the method: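 HT29 cells treated two days after seeding, then loaded with 25 µM DHR for 20 min at 37°C. Cells trypsinized and resuspended in PBS, and 30 000 cells/sample read by flow cytometry (FL-1). Expressed as % of DMSO controls. Triplicates from three independent experiments.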

HT-29 [11] = assay: Induction of redox status changes in human HT-29 cells assessed as GSH content by fluorescence based microtiter plate method (reference value: 100%); type: functional
Summary of the method: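 HT29 cells exposed 48 h after seeding for 24 h, then extracted into ice-cold 10% perchloric acid with 2 mM EDTA and spun at 15 000 g. GSH in the supernatant measured by a fluorescence microtiter plate method; pellet protein measured by modified Lowry. Values in nmol GSH/mg protein, shown as % of DMSO controls. Triplicates from three experiments.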

HT-29 [12] = assay: Inhibition of cell growth in human HT-29 cells assessed as mitotic index ratio in absence of 1 mM ascorbic acid (reference value: 1); type: functional
Summary of the method: (§2)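 HT29 cells treated daily from 48 h after seeding, over three days with daily medium changes, in 0.1% (v/v) DMSO vehicle. Cells trypsinised, mixed 1:1 with 0.04% trypan blue, and living cells counted by haemocytometer under microscope. Mitotic index is treated count relative to DMSO control. Triplicate determinations, two independent experiments, mean ± S.E.M.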

HT-29 [13] = assay: Inhibition of cell growth in human HT-29 cells assessed as mitotic index ratio in presence of 1 mM ascorbic acid (reference value: 1.12 +/- 0.03); type: functional
HT-29 [14] = assay: Cytotoxicity against human HT-29 cells after 72 hrs by MTT assay; type: functional, cell-based; conditions: HT-29, 72 h
Summary of the method: (§3)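 Cells seeded at 10^4/well, exposed 24 h later to graded concentrations (0.01–100 µM) for 72 h at 37°C; MTT 0.5 mg/ml for 2 h, formazan dissolved in DMSO, absorbance at 570 nm. […] Colon lines in DMEM, breast lines in RPMI, both with 10% FCS.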

[15] = Cytotoxicity against human HCT116 cells after 72 hrs by MTT assay; type: functional, cell-based; conditions: HCT-116, 72 h; summary of the method: as §3
SW-620 = assay: Cytotoxicity against human SW620 cells after 72 hrs by MTT assay; type: functional, cell-based; conditions: SW-620, 72 h; summary of the method: as §3
MCF7 = assay: Cytotoxicity against human MCF7 cells after 72 hrs by MTT assay; type: functional, cell-based; conditions: MCF7, 72 h; summary of the method: as §3
MDA-MB-231 = assay: Cytotoxicity against human MDA-MB-231 cells after 72 hrs by MTT assay; type: functional, cell-based; conditions: MDA-MB-231, 72 h; summary of the method: as §3
HT-29 [16] = assay: Growth inhibition of human HT-29 cells at cytotoxic IC50 level after 3 days by trypan blue dye exclusion assay; type: functional
Summary of the method: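 HT29 cells treated 48 h after seeding, dosed daily with daily medium change over three days; drug diluted in DMSO, controls 0.1% (v/v) DMSO. Cells trypsinized, mixed 1:1 with 0.04% trypan blue, live cells counted by hematimeter. Reported as mitotic index (treated/DMSO count); triplicates from two independent experiments.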

HT-29 [17] = assay: Reduction in cell growth of human HT-29 cells at cytotoxic IC50 level after 3 days by trypan blue dye exclusion assay; type: functional, cell-based; summary of the method: as §2
HT-29 [18] = assay: Induction of cell cycle arrest in human HT-29 cells assessed as accumulation at subG1 phase by propidium iodide staining based flow cytometry (reference value: 6.9 +/- 0.5%); type: functional
HT-29 [19] = assay: Induction of cell cycle arrest in human HT-29 cells assessed as accumulation at G0/G1 phase by propidium iodide staining based flow cytometry (reference value: 46.1 +/- 0.4%); type: functional
HT-29 [20] = assay: Induction of redox status changes in human HT-29 cells assessed as ROS content in absence of 1 mM ascorbic acid by DCF-DA staining based fluorescence assay (reference value: 100%)
HT-29 [21] = assay: Induction of redox status changes in human HT-29 cells assessed as ROS content in presence of 1 mM ascorbic acid by DCF-DA staining based fluorescence assay (reference value: 65.7 +/- 4.7%)

| SMILES | Activity (HT-29 [1]) | Activity (HT-29 [2]) | Activity (HT-29 [3]) | Activity (HT-29 [4]) | Activity (HT-29 [5]) | Activity (HT-29 [6]) | Activity (HT-29 [7]) | Activity (HT-29 [8]) | Activity (HT-29 [9]) | Activity (HT-29 [10]) | Activity (HT-29 [11]) | Ratio (HT-29 [12]) | Ratio (HT-29 [13]) | pIC50 (HT-29 [14]) | pIC50 [15] | pIC50 (SW-620) | pIC50 (MCF7) | pIC50 (MDA-MB-231) | growth inhibition (GI) (HT-29 [16]) | Activity (HT-29 [20]) | also measured |
| --- | --- | --- | --- | --- | --- | --- | --- | --- | --- | --- | --- | --- | --- | --- | --- | --- | --- | --- | --- | --- | --- |
| CN(C)c1ccc(/C=C2\S/C(=N\c3csc(-c4ccc(Cl)cc4)c3)NC2=O)cc1 | 14.8% | 83.7% | Active | Active | Active | Active | Active | Active | 294.4% | 80.1% | 84.6% | 0.02 | 0.02 | 5.82 | 6.30 | 6.10 | 6.40 | 6.10 | 90% | 177.8% | inhibition (HT-29 [17]): Active; Activity (HT-29 [18]): 29%; Activity (HT-29 [19]): 1.5%; Activity (HT-29 [21]): 133.6% |
| COc1ccc(/C=C2\S/C(=N\c3nc(-c4ccc(Cl)cc4)cs3)NC2=O)cc1 |  |  | Active | Active | Active |  | Active | Active | 103.3% | 80.9% | 117% |  |  | 6.40 | 6.40 | 7.30 | 7.00 | 6.52 | <25% |  |  |
| COc1ccc(/C=C2\S/C(=N\c3csc(-c4ccc(Cl)cc4)c3)NC2=O)cc1 | 18.2% | 80.6% | Active | Active | Active | Active | Active | Active | 169.7% | 85.9% | 88.8% | 0.03 | 0.03 | 5.42 | 5.89 | 4.55 | 6.00 | 5.92 | 90% | 123.1% | inhibition (HT-29 [17]): Active; Activity (HT-29 [18]): 21.6%; Activity (HT-29 [19]): 1.2%; Activity (HT-29 [21]): 97% |
| COc1ccc(/C=C2\S/C(=N\c3csc(-c4ccc(Cl)cc4)c3)NC2=O)cc1OC | 11.3% | 86.4% | Active | Active | Active | Active | Active | Active | 116.3% | 83.6% | 108.1% | 0.04 | 0.04 | 4.96 | 5.77 | < 4.30 | 5.12 | 5.72 | 90% | 141.6% | inhibition (HT-29 [17]): Active; Activity (HT-29 [18]): 20.6%; Activity (HT-29 [19]): 2.3%; Activity (HT-29 [21]): 112.1% |
| CN(C)c1ccc(/C=C2\S/C(=N\c3nc(-c4ccc(Cl)cc4)cs3)NC2=O)cc1 |  |  | Active | Active | Active |  | Active | Active | 144.4% | 157.6% | 109.1% | 0.13 |  | 6.30 | 6.70 | 6.70 | 7.00 | 6.52 | <25% | 252.5% |  |
| Cc1ccc(/C=C2\S/C(=N\c3csc(-c4ccc(Cl)cc4)c3)NC2=O)cc1 | 14.8% | 84% | Active | Active | Active | Active | Active | Active | 155% | 95% | 73.9% | 0.02 | 0.02 | 5.19 | 6.00 | 5.82 | 6.05 | 6.05 | 90% | 172% | inhibition (HT-29 [17]): Active; Activity (HT-29 [18]): 21.5%; Activity (HT-29 [19]): 1.2%; Activity (HT-29 [21]): 102.5% |
